Experimental data taken from ChEMBL document CHEMBL5030567, “Macrocyclic Inhibitors of HGF-Activating Serine Proteases Overcome Resistance to Receptor Tyrosine Kinase Inhibitors and Block Lung Cancer Progression” (J Med Chem, 2021).
Converted amounts (≈) assume the structure as drawn. The source made the active and inactive calls. The rule behind the calls is not given here. Numbered stars: 1 amine (or outer) side, 2 acyl side, 3 side chain; on linkers, the order of the positions; unused ones are H or OH. Square brackets hold non-standard residues; d marks the D form. Peptide text beside a SMILES is read from it. X1 = N=C(N)NCCC[C@H](N[*:1])C(=O)c1nc2ccc(C(=O)[*:2])cc2s1

Legend:
HCC827 [1] = assay: Cytotoxicity against human HCC827 cells assessed as reduction in cell viability at 0.1 to 1 uM after 72 hrs by crystal violet staining based assay; details: dose 0.1-1 µM
[2] = Toxicity in hHGF knock in NSG mouse xenografted with human NCI-H596 cells at 50 mg/kg, ip administered daily for 25 days; type: organism-based; details: in vivo, 600 h, time 25 day
EBC-1 = assay: Cytotoxicity against human EBC-1 cells assessed as reduction in cell viability preincubated with compound and pro-HGF for 24 hrs followed by JNJ-38877605 addition and measured after 48 hrs by CellTiter-Glo assay; type: functional, cell-based; details: time 72.0 hrs
Method in brief: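 EBC-1 cells pre-incubated 24 h with pro-HGF (100 ng/ml) with or without compound (1 µM), then given MET kinase inhibitor JNJ-38877605 (25 nM). Viability read by CellTiter-Glo after 48 h. Means±S.E.M., n=3; one-way ANOVA with Dunnett's test.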

Prothrombin = Prothrombin (Homo sapiens, UniProt P00734); assay: Inhibition of recombinant thrombin (unknown origin) using D-Phe-Pip-Arg-pNA as substrate preincubated for 30 mins followed by substrate addition by chromogenic assay
HCC827 [3] = assay: Cytotoxicity against human HCC827 cells assessed as reduction in cell viability at 0.1 to 1 uM after 72 hrs in presence of pro-HGF by crystal violet staining based assay; details: dose 0.1-1 µM
[4] = Stability in human plasma assessed as half life; type: ADME, cell-free
[5] = Stability in mouse liver microsomes assessed as half life; type: ADME, Microsome
Serine protease hepsin [6] = target: T1, Serine protease hepsin (Homo sapiens, UniProt P05981); assay: Inhibition of recombinant human C-terminal 10-His tagged hepsin (Arg45 to Leu417) expressed in mouse myeloma cells mediated pro-HGF activation preincubated for 30 mins followed by pro-HGF addition and measured after 1 hr by immunoblotting analysis
Method in brief: (§1)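 Recombinant pro-HGF (10 ng) incubated one hour with matriptase (1 nM), hepsin (10 nM) or HGFA (5 nM), with or without inhibitor. Processing detected by immunoblot with a polyclonal antibody recognizing pro-HGF and the HGF alpha and beta chains; active HGF served as positive control.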

[7] = Stability in mouse plasma assessed as half life; type: ADME, cell-free
NCI-H596 [8] = assay: Antitumor activity against human NCI-H596 cells xenografted in hHGF knock in NSG mouse assessed as tumor growth inhibition at 50 mg/kg, ip administered daily for 25 days; type: functional, organism-based; details: time 25.0 day
[9] = Acute toxicity in NSG mouse at 20 to 100 mg/kg, ip administered for 7 days; type: organism-based; details: in vivo, dose 20-100 mg/kg, time 7 day
[10] = Plasma protein binding in mouse assessed as unbound fraction; type: ADME, cell-free
[11] = Half life in mouse plasma at 20 mg/kg, ip; type: ADME, organism-based; details: in vivo, 20 mg/kg
[12] = Solubility of compound at pH 7.4; type: physicochemical; details: buffer
[13] = Toxicity in NSG mouse at 100 mg/kg, ip administered daily for 7 days; type: organism-based; details: in vivo, time 7 day
[14] = Toxicity in NSG mouse assessed as body weight loss at 20 to 100 mg/kg, ip administered for 7 days; type: organism-based; details: in vivo, dose 20-100 mg/kg, time 7 day
NCI-H596 [15] = assay: Inhibition of pro-HGF stimulated cell growth in human H596 cells at 10 uM by ELISA; type: functional, cell-based
[16] = target: T2, Hepatocyte growth factor activator serine protease (Homo sapiens) (UniProt Q04756); assay: Inhibition of recombinant human HGFA serine protease domain mediated pro-HGF activation preincubated for 30 mins followed by pro-HGF addition and measured after 1 hr by immunoblotting analysis
T2 sequence (whole entry): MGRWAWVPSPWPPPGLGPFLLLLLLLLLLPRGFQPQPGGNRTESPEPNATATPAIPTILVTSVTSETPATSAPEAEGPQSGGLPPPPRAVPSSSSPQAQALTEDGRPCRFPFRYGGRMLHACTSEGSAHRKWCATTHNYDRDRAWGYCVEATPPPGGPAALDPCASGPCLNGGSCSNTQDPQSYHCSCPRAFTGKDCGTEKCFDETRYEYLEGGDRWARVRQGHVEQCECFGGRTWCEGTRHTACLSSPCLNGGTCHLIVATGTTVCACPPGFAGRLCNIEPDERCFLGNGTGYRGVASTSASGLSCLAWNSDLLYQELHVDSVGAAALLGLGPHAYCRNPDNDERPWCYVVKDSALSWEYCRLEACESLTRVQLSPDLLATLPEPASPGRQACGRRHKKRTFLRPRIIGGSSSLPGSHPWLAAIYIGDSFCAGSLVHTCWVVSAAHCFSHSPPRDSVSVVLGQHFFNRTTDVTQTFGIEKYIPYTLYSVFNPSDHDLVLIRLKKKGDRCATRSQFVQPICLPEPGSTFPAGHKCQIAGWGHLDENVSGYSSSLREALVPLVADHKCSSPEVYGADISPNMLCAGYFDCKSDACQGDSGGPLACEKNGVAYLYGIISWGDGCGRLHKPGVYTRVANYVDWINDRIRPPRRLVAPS
Method in brief: as §1

Coagulation factor X = Coagulation factor X (Homo sapiens, UniProt P00742); assay: Inhibition of recombinant C-terminal 10His-tagged human coagulation factor 10a (Leu24 to Lys488 residues) expressed in baculovirus infected Sf9 insect cells using Bz-Ile-Glu-Gly-Arg-pNA as substrate preincubated for 30 mins followed by substrate addition by chromogenic assay
Serine protease hepsin [17] = target: T1, Serine protease hepsin; assay: Inhibition of recombinant human C-terminal 10-His tagged hepsin (Arg45 to Leu417) expressed in mouse myeloma cells using Boc-QAR-AMC as substrate preincubated for 30 mins followed by substrate addition by fluorescence based assay; type: single protein
Method in brief: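 Inhibitor in 11-point serial dilution (0-20 µM final, 2% DMSO) pre-incubated 30 min at room temperature with enzyme in TNC buffer (25 mM Tris, 150 mM NaCl, 5 mM CaCl2, 0.01% Triton X-100, pH 8). […] Hepsin activated beforehand 24 h at 37°C. Fluorescence ex 380/em 460 nm kinetic; four-parameter fit of velocities; mean of three experiments.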

HCC827 [18] = assay: Inhibition of pro-HGF stimulated wound healing in human HCC827 cells preincubated for 30 mins followed by pro-HGF stimulation and measured after 24 hrs by crystal violet staining based assay; type: functional, cell-based
Method in brief: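 HCC827 monolayers grown to confluence, serum-starved overnight, then scratched. Cells were pre-incubated 30 min with inhibitor (10 µM) and stimulated with HGF or pro-HGF for 24 h. Wells stained with crystal violet to score closure. n=3; one-way ANOVA versus pro-HGF alone.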

Structure (SMILES): CC(=O)N[C@@H](CO)C(=O)N[C@@H](CCCCN)C(=O)N[C@@H](CC(C)C)C(=O)N[C@@H](CCCNC(=N)N)C(=O)c1nc2ccc(C(=O)N[C@H](C(N)=O)C(C)C)cc2s1 (Ac-SKL[X1]V-NH2)
- Activity (HCC827 [1]): inactive
- Activity [2]: Non-Toxic
- Activity (EBC-1): Active
- IC50 (Prothrombin): 9000 nM
- Activity (HCC827 [3]): Active
- t1/2 [4]: 2.33 h
- t1/2 [5]: > 2.42 h
- inhibition (Serine protease hepsin [6]): Active
- t1/2 [7]: 3.07 h
- Activity (NCI-H596 [8]): Active
- Activity [9]: Non-Toxic
- fraction unbound [10]: 0.167
- t1/2 [11]: 2 h
- solubility [12]: 200 µM (≈ 161 µg/mL)
- Activity [13]: Non-Toxic
- Activity [14]: Non-Toxic
- inhibition (NCI-H596 [15]): Active
- inhibition [16]: Active
- IC50 (Coagulation factor X): 770 nM
- IC50 (Serine protease hepsin [17]): 0.38 nM
- inhibition (HCC827 [18]): Active
